Measured values: PubChem BioAssay
Active and inactive are the calls of the source.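 Rule for the calls, unless noted: active = visually confirmed hit in the image check and inhibition above 20%; inconclusive = visually confirmed hit but inhibition not above 20%; inactive = no visual hit in the image check.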

Experiments:
[1] = inhibitors of TNFa-induced NFkB p65 translocation, primary screen, imaging, HUVEC, MLSMR starter and 10KST1 sets (AID 438;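 active = inhibition above 20% together with a positive visual image hit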;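 note: compound added about 3h40 before a 20 min TNFalpha stimulation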;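 for inhibition: signal is the nuclear over cytoplasmic p65 intensity ratio per well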); details: HUVEC TNFa-induced p65 nuclear translocation; cell count: measured here: nuclei count (cytotoxicity indicator), at 2.08 µM unless noted; inhibition: at 2 µM, stronger effect = higher value unless noted
[2] = reduction of polyQ htt aggregates in cells – imaging, exon1htt(103Q)mCFP cells, high-content imaging, primary screen (AID 483;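 active = visual image review flags a hit and inhibition of aggregation exceeds 20%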;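 note: compound exposure lasted 3 days before fixation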;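 for nuclei count: percent of the per-plate median nuclei count of sample wells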); details: exon1htt(103Q)mCFP cell line, aggregate imaging, at 2 µM; inhibition of aggregation: stronger effect = higher value; nuclei count: measured here: cell count, toxicity
[3] = endothelial E-selectin expression blockers – imaging, HUVEC, immunofluorescence, MLSMR starter and 10KST1 sets, primary screen (AID 487); details: HUVEC TNFalpha-induced E-selectin immunofluorescence imaging, at 2 µM; inhibition: stronger effect = higher value; nuclei count: measured here: cell number, toxicity;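 for inhibition: signal is fraction of cell area covered by stained E-selectin grains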;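 for nuclei count: 100% = median nuclei count of all wells on the same plate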
[4] = target: Voltage-gated potassium channel subunit beta-2 (Rattus norvegicus) (UniProt P62483); experiment: inhibitors of rat Kvbeta2 reductase activity – biochemical, NADPH fluorescence, primary screen (AID 622;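 active = fluorescence slope higher than the sample average by over 3 SD, cut at about -0.22 in these data, passing the limit was not always enough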;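 note: slope of raw intensity against log time taken from 70 to 1610 s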); details: recombinant KvBeta, 4-cyanobenzaldehyde reduction, at 10 µM, stronger effect = higher value
[5] = target: Voltage-gated potassium channel subunit beta-2 (Rattus norvegicus) (UniProt P62483); experiment: enhancers of rat Kvbeta2 NADPH turnover – biochemical, NADPH fluorescence, primary screen (AID 623;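 active = NADPH fluorescence slope more negative than the mean of all samples by about 3 SD, 99.7% confidence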;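 note: fluorescence intensity change per second fitted from 20 to 320 s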); details: Recombinant KvBeta, NADPH fluorescence decrease slope, 10 min; at 10 µM; stronger effect = lower value
[6] = target: Muscarinic acetylcholine receptor M4 (Homo sapiens) (UniProt P08173); experiment: M4-linked GIRK flux change, two-sided – cell-based, HEK293 M4/GIRK, thallium flux, BTC-AM, M4 allosteric agonist project, primary screen (AID 625;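 active = fluorescence slope after compound addition differing from the mean of all tested samples at 99.7% confidence, mostly higher but some lower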;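 note: thallium influx through GIRK channels coupled to M4 in HEK293 cells with BTC-AM dye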); details: at 10 µM, actives lie on both sides
Procedure, shortened: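 Material: HEK293 cells with M4 receptor and GIRK channels; Times: cells overnight at 37 °C, BTC-AM loading 1 h, reads 2 min total; Technique: kinetic BTC-AM fluorescence sampled at 1 Hz, 10 s pre-addition baseline; Read-out basis: slope over 15–24 s of trace normalized to starting intensity; Controls: carbachol positive, DMSO negative.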

[7] = blockers of RIG-like receptor reporter activation – cell-based, Sendai virus stimulus, luciferase, 10K MLSCN set, TLR/RLR signaling modifier project, primary screen (AID 602276;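 active = inhibition at or above 50% at 10 µM; inactive = inhibition below 50%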;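 note: firefly luciferase from ISG56 promoter only with Renilla not read in this screen; 0% = Sendai virus plus DMSO and 100% = medium plus DMSO without virus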); details: HEK293 RL24 IRF3 luciferase reporter, at 10 µM, stronger effect = higher value
[8] = TLR3 IRF3 reporter activation blockers – cell-based, poly I:C stimulus, luciferase, 10K MLSCN set, primary screen (AID 602277;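 active = inhibition of the reporter signal at or above 50%; inactive = inhibition below 50%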); details: HEK293-TLR3 RL24 IRF3 luciferase reporter, at 10 µM, stronger effect = higher value

Sequence of Muscarinic acetylcholine receptor M4 (Homo sapiens) (P08173 whole entry, looked up): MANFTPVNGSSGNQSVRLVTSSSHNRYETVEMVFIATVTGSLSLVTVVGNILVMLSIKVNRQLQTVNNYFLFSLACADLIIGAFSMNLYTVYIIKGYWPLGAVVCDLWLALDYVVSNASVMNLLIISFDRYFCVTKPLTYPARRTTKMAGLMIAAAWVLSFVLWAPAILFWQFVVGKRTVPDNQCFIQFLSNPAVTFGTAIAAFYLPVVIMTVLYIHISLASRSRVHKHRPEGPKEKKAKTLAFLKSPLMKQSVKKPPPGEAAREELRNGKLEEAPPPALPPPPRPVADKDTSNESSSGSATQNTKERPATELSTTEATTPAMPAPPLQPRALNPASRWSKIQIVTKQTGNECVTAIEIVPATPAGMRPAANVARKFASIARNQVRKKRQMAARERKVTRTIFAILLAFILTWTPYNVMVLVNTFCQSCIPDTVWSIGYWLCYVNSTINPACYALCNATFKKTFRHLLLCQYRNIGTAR
Sequence of Voltage-gated potassium channel subunit beta-2 (Rattus norvegicus) (P62483 whole entry, looked up): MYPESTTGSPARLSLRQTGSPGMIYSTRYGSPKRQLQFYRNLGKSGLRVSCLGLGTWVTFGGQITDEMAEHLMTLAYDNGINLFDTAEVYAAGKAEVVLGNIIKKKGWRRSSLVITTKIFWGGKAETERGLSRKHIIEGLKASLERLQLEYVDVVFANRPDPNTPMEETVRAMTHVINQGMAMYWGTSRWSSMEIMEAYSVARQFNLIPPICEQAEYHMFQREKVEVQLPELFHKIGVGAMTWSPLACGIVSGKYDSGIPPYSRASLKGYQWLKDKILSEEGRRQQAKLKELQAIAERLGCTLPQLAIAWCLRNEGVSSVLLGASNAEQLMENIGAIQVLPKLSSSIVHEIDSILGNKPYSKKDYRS

| Structure (SMILES) | cell count [1] | inhibition [1] | inhibition of aggregation [2] | nuclei count [2] [%] | inhibition [3] | nuclei count [3] [%] | fluorescence slope [4] | NADPH fluorescence slope [5] | fluorescence slope [6] | inhibition [7] | inhibition [8] |
| --- | --- | --- | --- | --- | --- | --- | --- | --- | --- | --- | --- |
| COCCOC(=O)C1=C(N)Oc2c(c(=O)oc3ccccc23)C1c1ccncc1 (stereo unspecified) | 329 | 2.2% (inactive) | 1.7% (inactive) | 73 | 1.8% (inactive) | 73.8 | -0.474 (inactive) | -1.3e-05 (inactive) | 0.00616 (inactive) | 14.5% (inactive) | 27.3% (inactive) |
| O=C(c1ccc(CS(=O)(=O)c2ccccc2)o1)N1CCC2(CC1)OCCO2 | 379 | 8% (inactive) | -2% (inactive) | 97 | -80.2% (inactive) | 107 | -0.523 (inactive) | -0.000178 (inactive) | 0.00484 (inactive) | -15.4% (inactive) | -9.63% (inactive) |
| CC(C)=CCSc1nnc([C@@H](N)Cc2c[nH]c3ccccc23)o1 | 593 | 0.9% (inactive) | 14.2% (inactive) | 101 | 2.3% (inactive) | 92.2 | -0.561 (inactive) | 2.9e-05 (inactive) | 0.00453 (inactive) | 5.87% (inactive) | 2.18% (inactive) |
| COC(=O)c1c(C)n(Cc2ccc3c(c2)OCO3)c2ccc(O)cc12 | 598 | 2.2% (inactive) | -6.7% (inactive) | 109 | 30.8% (inactive) | 90.3 | -0.528 (inactive) | -1.6e-05 (inactive) | 0.0049 (inactive) | -0.687% (inactive) | -6.04% (inactive) |
| COc1ccccc1N1CCN(Cc2cccc(OC)c2O)CC1 | 509 | -6% (inactive) | 23.5% (inactive) | 95.4 | -10% (inactive) | 85.8 | -0.58 (inactive) | -0.000104 (inactive) | 0.0035 (inactive) | 14.4% (inactive) | 12.6% (inactive) |
| N#Cc1ccccc1Cn1cc(C(=O)c2ccco2)c2ccccc21 | 353 | 6% (inactive) | 23.1% (inactive) | 76.5 | -3.7% (inactive) | 80.5 | -0.254 (inactive) | -2.3e-05 (inactive) | 0.00586 (inactive) | 16.6% (inactive) | 15.1% (inactive) |
